Measurements from ChEMBL document CHEMBL1212799 (2010).
In brackets after ≈: the same amount, converted by molar mass.

How the values were obtained:
Klebsiella pneumoniae [1] = assay: Antibacterial activity against Klebsiella pneumoniae isolate 351 assessed as reduction of bacterial count at 8 ug/ml within 6 hrs in vitro pharmacodynamic model; type: functional
Klebsiella pneumoniae [2] = assay: Antibacterial activity against Klebsiella pneumoniae isolate 368 assessed as reduction of bacterial count at 32 ug/ml within 6 hrs in vitro pharmacodynamic model; type: functional
Klebsiella pneumoniae [3] = assay: fT>MIC in Klebsiella pneumoniae isolate 334 at 2 gram for every 8 hrs administered as 3 hrs infusion measured over 8-16 hrs in in vitro pharmcodynamic model; type: functional
How it was run: (§1)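 Samples assayed by HPLC (linear 0.25–40 µg/ml). Time free drug stayed above the modal triplicate broth-microdilution MIC (CLSI) calculated for each 8-h interval.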

Klebsiella pneumoniae [4] = assay: Antibacterial activity against Klebsiella pneumoniae isolate 328A in vitro pharmacodynamic model; type: functional
How it was run: (§2)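 Inoculum 10^6 CFU/ml; dosing began 0.5 h after inoculation. Two treated models plus one untreated control per isolate; blood-agar counts; change in log10 CFU/ml over 24 h (detection limit 10^1); drug levels checked by HPLC.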

Klebsiella pneumoniae [5] = assay: Antibacterial activity against Klebsiella pneumoniae isolate 354 assessed as reduction of bacterial count at 8 ug/ml within 6 hrs in vitro pharmacodynamic model; type: functional
Pseudomonas aeruginosa [6] = assay: Antibacterial activity against Pseudomonas aeruginosa isolate 1177 in vitro pharmacodynamic model; type: functional
How it was run: (§3)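 Simulated peak 38.4 µg/ml, trough 3.04 µg/ml. CAMHB at 37°C, 10^6 CFU/ml from overnight culture, drug started at 0.5 h. Two treated models plus one growth control. Change in log10 CFU/ml over 24 h on blood agar. Detection limit 10^1 CFU/ml.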

Klebsiella pneumoniae [7] = assay: fT>MIC in Klebsiella pneumoniae isolate 357 at 2 gram for every 8 hrs administered as 3 hrs infusion over 24 hrs in in vitro pharmcodynamic model; type: functional; how it was run: as §1
Pseudomonas aeruginosa [8] = assay: Antibacterial activity against Pseudomonas aeruginosa isolate 1038 assessed as reduction of bacterial count at 8 ug/ml within 6 hrs in vitro pharmacodynamic model; type: functional
Klebsiella pneumoniae [9] = assay: fT>MIC in Klebsiella pneumoniae isolate 377 at 2 gram for every 8 hrs administered as 3 hrs infusion over 24 hrs in in vitro pharmcodynamic model; type: functional
Klebsiella pneumoniae [10] = assay: Antibacterial activity against Klebsiella pneumoniae isolate 357 assessed as reduction of bacterial count at 16 ug/ml within 6 hrs in vitro pharmacodynamic model; type: functional
Pseudomonas aeruginosa [11] = assay: fT>MIC in Pseudomonas aeruginosa isolate 988 at 2 gram for every 8 hrs administered as 3 hrs infusion measured over 8-16 hrs in in vitro pharmcodynamic model; type: functional
Klebsiella pneumoniae [12] = assay: fT>MIC in Klebsiella pneumoniae isolate 351 at 2 gram for every 8 hrs administered as 3 hrs infusion measured over 8-16 hrs in in vitro pharmcodynamic model; type: functional; how it was run: as §1
Pseudomonas aeruginosa [13] = assay: fT>MIC in Pseudomonas aeruginosa isolate 896 at 2 gram for every 8 hrs administered as 3 hrs infusion measured over 0-8 hrs in in vitro pharmcodynamic model; type: functional
Klebsiella pneumoniae [14] = assay: fT>MIC in Klebsiella pneumoniae isolate 353 at 2 gram for every 8 hrs administered as 3 hrs infusion over 24 hrs in in vitro pharmcodynamic model; type: functional, isoalte 353; how it was run: as §1
Pseudomonas aeruginosa [15] = assay: fT>MIC in Pseudomonas aeruginosa isolate 1177 at 2 gram for every 8 hrs administered as 3 hrs infusion measured over 0-8 hrs in in vitro pharmcodynamic model; type: functional
Klebsiella pneumoniae [16] = assay: fT>MIC in Klebsiella pneumoniae isolate 354 at 2 gram for every 8 hrs administered as 3 hrs infusion measured over 0-8 hrs in in vitro pharmcodynamic model; type: functional; how it was run: as §1
Pseudomonas aeruginosa [17] = assay: fT>MIC in Pseudomonas aeruginosa isolate 1030 at 2 gram for every 8 hrs administered as 3 hrs infusion measured over 0-8 hrs in in vitro pharmcodynamic model; type: functional
Klebsiella pneumoniae [18] = assay: Antibacterial activity against Klebsiella pneumoniae isolate 354 in vitro pharmacodynamic model; type: functional; how it was run: as §2
Klebsiella pneumoniae [19] = assay: fT>MIC in Klebsiella pneumoniae isolate 377 at 2 gram for every 8 hrs administered as 3 hrs infusion measured over 16-24 hrs in in vitro pharmcodynamic model; type: functional
Klebsiella pneumoniae [20] = assay: fT>MIC in Klebsiella pneumoniae isolate 357 at 2 gram for every 8 hrs administered as 3 hrs infusion measured over 0-8 hrs in in vitro pharmcodynamic model; type: functional; how it was run: as §1
Pseudomonas aeruginosa [21] = assay: fT>MIC in Pseudomonas aeruginosa isolate 1038 at 2 gram for every 8 hrs administered as 3 hrs infusion over 24 hrs in in vitro pharmcodynamic model; type: functional
Klebsiella pneumoniae [22] = assay: fT>MIC in Klebsiella pneumoniae isolate 377 at 2 gram for every 8 hrs administered as 3 hrs infusion measured over 8-16 hrs in in vitro pharmcodynamic model; type: functional
Pseudomonas aeruginosa [23] = assay: Antibacterial activity against Pseudomonas aeruginosa isolate 988 assessed as reduction of bacterial count at 16 ug/ml within 6 hrs in vitro pharmacodynamic model; type: functional
Pseudomonas aeruginosa [24] = assay: fT>MIC in Pseudomonas aeruginosa isolate 896 at 2 gram for every 8 hrs administered as 3 hrs infusion measured over 8-16 hrs in in vitro pharmcodynamic model; type: functional
Klebsiella pneumoniae [25] = assay: fT>MIC in Klebsiella pneumoniae isolate 354 at 2 gram for every 8 hrs administered as 3 hrs infusion measured over 8-16 hrs in in vitro pharmcodynamic model; type: functional; how it was run: as §1
Pseudomonas aeruginosa [26] = assay: fT>MIC in Pseudomonas aeruginosa isolate 988 at 2 gram for every 8 hrs administered as 3 hrs infusion measured over 16-24 hrs in in vitro pharmcodynamic model; type: functional
Klebsiella pneumoniae [27] = assay: fT>MIC in Klebsiella pneumoniae isolate 353 at 2 gram for every 8 hrs administered as 3 hrs infusion measured over 16-24 hrs in in vitro pharmcodynamic model; type: functional, isoalte 353; how it was run: as §1
Klebsiella pneumoniae [28] = assay: Antibacterial activity against Klebsiella pneumoniae isolate 351 in vitro pharmacodynamic model; type: functional; how it was run: as §2
Klebsiella pneumoniae [29] = assay: fT>MIC in Klebsiella pneumoniae isolate 361 at 2 gram for every 8 hrs administered as 3 hrs infusion measured over 0-8 hrs in in vitro pharmcodynamic model; type: functional; how it was run: as §1
Pseudomonas aeruginosa [30] = assay: fT>MIC in Pseudomonas aeruginosa isolate 896 at 2 gram for every 8 hrs administered as 3 hrs infusion over 24 hrs in in vitro pharmcodynamic model; type: functional
Klebsiella pneumoniae [31] = assay: Antibacterial activity against Klebsiella pneumoniae isolate 368 in vitro pharmacodynamic model; type: functional; how it was run: as §3
Klebsiella pneumoniae [32] = assay: fT>MIC in Klebsiella pneumoniae isolate 334 at 2 gram for every 8 hrs administered as 3 hrs infusion measured over 0-8 hrs in in vitro pharmcodynamic model; type: functional; how it was run: as §1
Klebsiella pneumoniae [33] = assay: fT>MIC in Klebsiella pneumoniae isolate 353 at 2 gram for every 8 hrs administered as 3 hrs infusion measured over 8-16 hrs in in vitro pharmcodynamic model; type: functional, isoalte 353; how it was run: as §1
Pseudomonas aeruginosa [34] = assay: Antibacterial activity against Pseudomonas aeruginosa isolate 1038 in vitro pharmacodynamic model; type: functional; how it was run: as §3
Klebsiella pneumoniae [35] = assay: fT>MIC in Klebsiella pneumoniae isolate 357 at 2 gram for every 8 hrs administered as 3 hrs infusion measured over 16-24 hrs in in vitro pharmcodynamic model; type: functional; how it was run: as §1
Klebsiella pneumoniae [36] = assay: fT>MIC in Klebsiella pneumoniae isolate 328A at 2 gram for every 8 hrs administered as 3 hrs infusion measured over 0-8 hrs in in vitro pharmcodynamic model; type: functional; how it was run: as §1
Klebsiella pneumoniae [37] = assay: fT>MIC in Klebsiella pneumoniae isolate 375 at 2 gram for every 8 hrs administered as 3 hrs infusion over 24 hrs in in vitro pharmcodynamic model; type: functional
Klebsiella pneumoniae [38] = assay: fT>MIC in Klebsiella pneumoniae isolate 361 at 2 gram for every 8 hrs administered as 3 hrs infusion measured over 16-24 hrs in in vitro pharmcodynamic model; type: functional; how it was run: as §1
Klebsiella pneumoniae [39] = assay: fT>MIC in Klebsiella pneumoniae isolate 351 at 2 gram for every 8 hrs administered as 3 hrs infusion measured over 0-8 hrs in in vitro pharmcodynamic model; type: functional; how it was run: as §1

C[C@@H](O)[C@H]1C(=O)N2C(C(=O)O)=C(S[C@@H]3CN[C@H](C(=O)N(C)C)C3)[C@H](C)[C@H]12 [MEROPENEM]
log10cfu (Klebsiella pneumoniae [1]): >3 | log10cfu (Klebsiella pneumoniae [2]): >3 | fT>MIC (Klebsiella pneumoniae [3]): 0% | MIC (Klebsiella pneumoniae [4]): 8 µg/mL (≈ 20.9 µM) | log10cfu (Klebsiella pneumoniae [5]): >3 | MIC (Pseudomonas aeruginosa [6]): 8 µg/mL (≈ 20.9 µM) | fT>MIC (Klebsiella pneumoniae [7]): 47% | log10cfu (Pseudomonas aeruginosa [8]): >=3 | fT>MIC (Klebsiella pneumoniae [9]): 100% | log10cfu (Klebsiella pneumoniae [10]): >3 | fT>MIC (Pseudomonas aeruginosa [11]): 50% | fT>MIC (Klebsiella pneumoniae [12]): 62% | fT>MIC (Pseudomonas aeruginosa [13]): 50% | fT>MIC (Klebsiella pneumoniae [14]): 47% | fT>MIC (Pseudomonas aeruginosa [15]): 75% | fT>MIC (Klebsiella pneumoniae [16]): 68% | fT>MIC (Pseudomonas aeruginosa [17]): 75% | MIC (Klebsiella pneumoniae [18]): 8 µg/mL (≈ 20.9 µM) | fT>MIC (Klebsiella pneumoniae [19]): 100% | fT>MIC (Klebsiella pneumoniae [20]): 12% | fT>MIC (Pseudomonas aeruginosa [21]): 69% | fT>MIC (Klebsiella pneumoniae [22]): 100% | log10cfu (Pseudomonas aeruginosa [23]): >=3 | fT>MIC (Pseudomonas aeruginosa [24]): 63% | fT>MIC (Klebsiella pneumoniae [25]): 56% | fT>MIC (Pseudomonas aeruginosa [26]): 38% | fT>MIC (Klebsiella pneumoniae [27]): 0% | MIC (Klebsiella pneumoniae [28]): 8 µg/mL (≈ 20.9 µM) | fT>MIC (Klebsiella pneumoniae [29]): 0% | fT>MIC (Pseudomonas aeruginosa [30]): 47% | MIC (Klebsiella pneumoniae [31]): 32 µg/mL (≈ 83.4 µM) | fT>MIC (Klebsiella pneumoniae [32]): 0% | fT>MIC (Klebsiella pneumoniae [33]): 59% | MIC (Pseudomonas aeruginosa [34]): 8 µg/mL (≈ 20.9 µM) | fT>MIC (Klebsiella pneumoniae [35]): 0% | fT>MIC (Klebsiella pneumoniae [36]): 69% | fT>MIC (Klebsiella pneumoniae [37]): 16% | fT>MIC (Klebsiella pneumoniae [38]): 0% | fT>MIC (Klebsiella pneumoniae [39]): 69%
